Assay results: ChEMBL document CHEMBL1828624, “Synthesis and antioxidant activity of oxazolyl/thiazolylsulfonylmethyl pyrazoles and isoxazoles” (Eur J Med Chem, 2011)
≈ marks a conversion by molar mass, not a printed value. Calls of active or inactive are those of the source. The calls are words filed in the database; no cut-off is given here.

test system: Radical scavenging activity; assay: Antioxidant activity assessed as DPPH free radical scavenging activity at 100 ug/ml after 30 mins by spectrophotometric analysis relative to control; format: functional
How it was run: (§1)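 Compounds in methanol at […] were mixed with 0.004% (w/v) methanolic DPPH. After 30 min at room temperature, absorbance was read at 517 nm against a blank. Percent inhibition was calculated from control (all reagents minus compound) and sample absorbances. Run in triplicate.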

SMILES | inhibition
O=S(=O)(CC1=NCCO1)C1C(c2ccccc2)=NN(c2ccccc2)C1c1ccccc1 (stereo not given) | 58%
O=S(=O)(CC1=NCCO1)C1=NNCC1c1ccccc1 (stereo not given) | inactive
O=S(=O)(CC1=NCCS1)c1c(-c2ccccc2)nn(-c2ccccc2)c1-c1ccccc1 | inactive
O=S(=O)(CC1=NCCS1)C1=NNCC1c1ccccc1 (stereo not given) | inactive
O=C1O[C@H]([C@@H](O)CO)C(O)=C1O [ASCORBIC ACID] | 83.8%
Cc1ccc(-c2c[nH]nc2S(=O)(=O)CC2=NCCO2)cc1 | 69%
COc1ccc(C2=NOC(c3ccc(C)cc3)C2S(=O)(=O)CC2=NCCO2)cc1 (stereo not given) | 66.5%
COc1ccc(-c2nn(-c3ccccc3)c(-c3ccc(C)cc3)c2S(=O)(=O)CC2=NCCS2)cc1 | inactive
Cc1ccc(C2CNN=C2S(=O)(=O)CC2=NCCS2)cc1 (stereo not given) | 48.2%

test system: not listed separately; assay: Antioxidant activity assessed as hydrogen peroxide scavenging activity at 75 ug/ml relative to control; format: functional

SMILES | Activity
O=S(=O)(CC1=NCCO1)C1C(c2ccccc2)=NN(c2ccccc2)C1c1ccccc1 (stereo not given) | 45.5%
O=S(=O)(CC1=NCCO1)C1=NNCC1c1ccccc1 (stereo not given) | inactive
O=S(=O)(CC1=NCCS1)c1c(-c2ccccc2)nn(-c2ccccc2)c1-c1ccccc1 | inactive
O=S(=O)(CC1=NCCS1)C1=NNCC1c1ccccc1 (stereo not given) | inactive
O=C1O[C@H]([C@@H](O)CO)C(O)=C1O [ASCORBIC ACID] | 79.3%
Cc1ccc(-c2c[nH]nc2S(=O)(=O)CC2=NCCO2)cc1 | 62%
COc1ccc(C2=NOC(c3ccc(C)cc3)C2S(=O)(=O)CC2=NCCO2)cc1 (stereo not given) | 66.6%
COc1ccc(-c2nn(-c3ccccc3)c(-c3ccc(C)cc3)c2S(=O)(=O)CC2=NCCS2)cc1 | inactive
Cc1ccc(C2CNN=C2S(=O)(=O)CC2=NCCS2)cc1 (stereo not given) | 42.2%

test system: not listed separately; assay: Antioxidant activity assessed as nitric oxide scavenging activity at 50 ug/ml after 150 mins by Griess method relative to control; format: functional
How it was run: (§2)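 NO was generated from sodium nitroprusside (10 mM) in phosphate buffer saline (0.2 M, pH 7.4). Compounds were added at […] and incubated 150 min at 25 °C. Percent scavenging was calculated from control (all reagents minus compound) and sample absorbances. Run in triplicate.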

SMILES | Activity
O=S(=O)(CC1=NCCO1)C1C(c2ccccc2)=NN(c2ccccc2)C1c1ccccc1 (stereo not given) | 46.7%
O=S(=O)(CC1=NCCO1)C1=NNCC1c1ccccc1 (stereo not given) | inactive
O=S(=O)(CC1=NCCS1)c1c(-c2ccccc2)nn(-c2ccccc2)c1-c1ccccc1 | inactive
O=S(=O)(CC1=NCCS1)C1=NNCC1c1ccccc1 (stereo not given) | inactive
O=C1O[C@H]([C@@H](O)CO)C(O)=C1O [ASCORBIC ACID] | 78.2%
Cc1ccc(-c2c[nH]nc2S(=O)(=O)CC2=NCCO2)cc1 | 59.4%
COc1ccc(C2=NOC(c3ccc(C)cc3)C2S(=O)(=O)CC2=NCCO2)cc1 (stereo not given) | 61.9%
COc1ccc(-c2nn(-c3ccccc3)c(-c3ccc(C)cc3)c2S(=O)(=O)CC2=NCCS2)cc1 | inactive
Cc1ccc(C2CNN=C2S(=O)(=O)CC2=NCCS2)cc1 (stereo not given) | 43.1%

test system: not listed separately; assay: Antioxidant activity assessed as nitric oxide scavenging activity at 100 ug/ml after 150 mins by Griess method relative to control; format: functional; how it was run: as §2

SMILES | Activity
O=S(=O)(CC1=NCCO1)C1C(c2ccccc2)=NN(c2ccccc2)C1c1ccccc1 (stereo not given) | 57.9%
O=S(=O)(CC1=NCCO1)C1=NNCC1c1ccccc1 (stereo not given) | inactive
O=S(=O)(CC1=NCCS1)c1c(-c2ccccc2)nn(-c2ccccc2)c1-c1ccccc1 | inactive
O=S(=O)(CC1=NCCS1)C1=NNCC1c1ccccc1 (stereo not given) | inactive
O=C1O[C@H]([C@@H](O)CO)C(O)=C1O [ASCORBIC ACID] | 82.8%
Cc1ccc(-c2c[nH]nc2S(=O)(=O)CC2=NCCO2)cc1 | 65.2%
COc1ccc(C2=NOC(c3ccc(C)cc3)C2S(=O)(=O)CC2=NCCO2)cc1 (stereo not given) | 71.2%
COc1ccc(-c2nn(-c3ccccc3)c(-c3ccc(C)cc3)c2S(=O)(=O)CC2=NCCS2)cc1 | inactive
Cc1ccc(C2CNN=C2S(=O)(=O)CC2=NCCS2)cc1 (stereo not given) | 52.1%

test system: not listed separately; assay: Antioxidant activity assessed as nitric oxide scavenging activity at 75 ug/ml after 150 mins by Griess method relative to control; format: functional; how it was run: as §2

SMILES | Activity
O=S(=O)(CC1=NCCO1)C1C(c2ccccc2)=NN(c2ccccc2)C1c1ccccc1 (stereo not given) | 51.4%
O=S(=O)(CC1=NCCO1)C1=NNCC1c1ccccc1 (stereo not given) | inactive
O=S(=O)(CC1=NCCS1)c1c(-c2ccccc2)nn(-c2ccccc2)c1-c1ccccc1 | inactive
O=S(=O)(CC1=NCCS1)C1=NNCC1c1ccccc1 (stereo not given) | inactive
O=C1O[C@H]([C@@H](O)CO)C(O)=C1O [ASCORBIC ACID] | 81.5%
Cc1ccc(-c2c[nH]nc2S(=O)(=O)CC2=NCCO2)cc1 | 63.5%
COc1ccc(C2=NOC(c3ccc(C)cc3)C2S(=O)(=O)CC2=NCCO2)cc1 (stereo not given) | 65.9%
COc1ccc(-c2nn(-c3ccccc3)c(-c3ccc(C)cc3)c2S(=O)(=O)CC2=NCCS2)cc1 | inactive
Cc1ccc(C2CNN=C2S(=O)(=O)CC2=NCCS2)cc1 (stereo not given) | 48.6%

test system: not listed separately; assay: Antioxidant activity assessed as hydrogen peroxide scavenging activity at 100 ug/ml relative to control; format: functional

SMILES | Activity
O=S(=O)(CC1=NCCO1)C1C(c2ccccc2)=NN(c2ccccc2)C1c1ccccc1 (stereo not given) | 48.1%
O=S(=O)(CC1=NCCO1)C1=NNCC1c1ccccc1 (stereo not given) | inactive
O=S(=O)(CC1=NCCS1)c1c(-c2ccccc2)nn(-c2ccccc2)c1-c1ccccc1 | inactive
O=S(=O)(CC1=NCCS1)C1=NNCC1c1ccccc1 (stereo not given) | inactive
O=C1O[C@H]([C@@H](O)CO)C(O)=C1O [ASCORBIC ACID] | 83.2%
Cc1ccc(-c2c[nH]nc2S(=O)(=O)CC2=NCCO2)cc1 | 65.5%
COc1ccc(C2=NOC(c3ccc(C)cc3)C2S(=O)(=O)CC2=NCCO2)cc1 (stereo not given) | 70.9%
COc1ccc(-c2nn(-c3ccccc3)c(-c3ccc(C)cc3)c2S(=O)(=O)CC2=NCCS2)cc1 | inactive
Cc1ccc(C2CNN=C2S(=O)(=O)CC2=NCCS2)cc1 (stereo not given) | 45%

test system: Radical scavenging activity; assay: Antioxidant activity assessed as DPPH free radical scavenging activity at 50 ug/ml after 30 mins by spectrophotometric analysis relative to control; format: functional; how it was run: as §1

SMILES | inhibition
O=S(=O)(CC1=NCCO1)C1C(c2ccccc2)=NN(c2ccccc2)C1c1ccccc1 (stereo not given) | 48.2%
O=S(=O)(CC1=NCCO1)C1=NNCC1c1ccccc1 (stereo not given) | inactive
O=S(=O)(CC1=NCCS1)c1c(-c2ccccc2)nn(-c2ccccc2)c1-c1ccccc1 | inactive
O=S(=O)(CC1=NCCS1)C1=NNCC1c1ccccc1 (stereo not given) | inactive
O=C1O[C@H]([C@@H](O)CO)C(O)=C1O [ASCORBIC ACID] | 77.2%
Cc1ccc(-c2c[nH]nc2S(=O)(=O)CC2=NCCO2)cc1 | 59.8%
COc1ccc(C2=NOC(c3ccc(C)cc3)C2S(=O)(=O)CC2=NCCO2)cc1 (stereo not given) | 58.1%
COc1ccc(-c2nn(-c3ccccc3)c(-c3ccc(C)cc3)c2S(=O)(=O)CC2=NCCS2)cc1 | inactive
Cc1ccc(C2CNN=C2S(=O)(=O)CC2=NCCS2)cc1 (stereo not given) | 40.9%

test system: Radical scavenging activity; assay: Antioxidant activity assessed as DPPH free radical scavenging activity at 75 ug/ml after 30 mins by spectrophotometric analysis relative to control; format: functional; how it was run: as §1

SMILES | inhibition
O=S(=O)(CC1=NCCO1)C1C(c2ccccc2)=NN(c2ccccc2)C1c1ccccc1 (stereo not given) | 53.4%
O=S(=O)(CC1=NCCO1)C1=NNCC1c1ccccc1 (stereo not given) | inactive
O=S(=O)(CC1=NCCS1)c1c(-c2ccccc2)nn(-c2ccccc2)c1-c1ccccc1 | inactive
O=S(=O)(CC1=NCCS1)C1=NNCC1c1ccccc1 (stereo not given) | inactive
O=C1O[C@H]([C@@H](O)CO)C(O)=C1O [ASCORBIC ACID] | 81%
Cc1ccc(-c2c[nH]nc2S(=O)(=O)CC2=NCCO2)cc1 | 63.7%
COc1ccc(C2=NOC(c3ccc(C)cc3)C2S(=O)(=O)CC2=NCCO2)cc1 (stereo not given) | 63.3%
COc1ccc(-c2nn(-c3ccccc3)c(-c3ccc(C)cc3)c2S(=O)(=O)CC2=NCCS2)cc1 | inactive
Cc1ccc(C2CNN=C2S(=O)(=O)CC2=NCCS2)cc1 (stereo not given) | 44%

test system: Radical scavenging activity; assay: Antioxidant activity assessed as DPPH free radical scavenging activity after 30 mins by spectrophotometric analysis; format: functional; how it was run: as §1

IC50 | SMILES
86.25 µg/mL (≈ 194 µM) | O=S(=O)(CC1=NCCO1)C1C(c2ccccc2)=NN(c2ccccc2)C1c1ccccc1 (stereo not given)
Not Active | O=S(=O)(CC1=NCCO1)C1=NNCC1c1ccccc1 (stereo not given)
Not Active | O=S(=O)(CC1=NCCS1)c1c(-c2ccccc2)nn(-c2ccccc2)c1-c1ccccc1
Not Active | O=S(=O)(CC1=NCCS1)C1=NNCC1c1ccccc1 (stereo not given)
59.65 µg/mL (≈ 339 µM) | O=C1O[C@H]([C@@H](O)CO)C(O)=C1O [ASCORBIC ACID]
72.51 µg/mL (≈ 237 µM) | Cc1ccc(-c2c[nH]nc2S(=O)(=O)CC2=NCCO2)cc1
75.16 µg/mL (≈ 181 µM) | COc1ccc(C2=NOC(c3ccc(C)cc3)C2S(=O)(=O)CC2=NCCO2)cc1 (stereo not given)
Not Active | COc1ccc(-c2nn(-c3ccccc3)c(-c3ccc(C)cc3)c2S(=O)(=O)CC2=NCCS2)cc1
103.73 µg/mL (≈ 321 µM) | Cc1ccc(C2CNN=C2S(=O)(=O)CC2=NCCS2)cc1 (stereo not given)

test system: not listed separately; assay: Antioxidant activity assessed as hydrogen peroxide scavenging activity at 50 ug/ml relative to control; format: functional

SMILES | Activity
O=S(=O)(CC1=NCCO1)C1C(c2ccccc2)=NN(c2ccccc2)C1c1ccccc1 (stereo not given) | 44.4%
O=S(=O)(CC1=NCCO1)C1=NNCC1c1ccccc1 (stereo not given) | inactive
O=S(=O)(CC1=NCCS1)c1c(-c2ccccc2)nn(-c2ccccc2)c1-c1ccccc1 | inactive
O=S(=O)(CC1=NCCS1)C1=NNCC1c1ccccc1 (stereo not given) | inactive
O=C1O[C@H]([C@@H](O)CO)C(O)=C1O [ASCORBIC ACID] | 77.7%
Cc1ccc(-c2c[nH]nc2S(=O)(=O)CC2=NCCO2)cc1 | 60.7%
COc1ccc(C2=NOC(c3ccc(C)cc3)C2S(=O)(=O)CC2=NCCO2)cc1 (stereo not given) | 65.9%
COc1ccc(-c2nn(-c3ccccc3)c(-c3ccc(C)cc3)c2S(=O)(=O)CC2=NCCS2)cc1 | inactive
Cc1ccc(C2CNN=C2S(=O)(=O)CC2=NCCS2)cc1 (stereo not given) | 39.8%
